In ChEMBL document CHEMBL1125002, “Antiarthritic and suppressor cell inducing activity of azaspiranes: structure-function relationships of a novel class of immunomodulatory agents” (J Med Chem, 1990):
Active and inactive are the calls of the source. No cut-off for these calls is given here.

Experiments:
Rattus norvegicus [1] = experiment: Adjuvant arthritic rat activity with respect to spirogermanium at a dose of 15 mg/kg; assay type: functional
Procedure, shortened: (§1)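 Lewis rats given adjuvant on day 0. Drug homogenized in aqueous 0.5% gum tragacanth, given orally at 10 mL/kg daily on days 0–10. Volume of the noninjected (secondary) hind paw measured on day 16 by mercury displacement. Activity is relative to non-drug controls and scaled to spirogermanium at 30 mg/kg, which is set at 1.00. Significance by Student's t test.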

Rattus norvegicus [2] = experiment: Adjuvant arthritic rat activity determined with respect to spirogermanium at a dose of 30 mg/kg; assay type: functional; procedure, shortened: as §1
Rattus norvegicus [3] = experiment: Total starting number of animals upon administration at a dose of 30 mg/kg; 8/8; assay type: functional
Rattus norvegicus [4] = experiment: Total starting number of animals upon administration at a dose of 15 mg/kg; 8/8; assay type: functional
Rattus norvegicus [5] = experiment: Total starting number of animals upon administration at a dose of 60 mg/kg; 0/6; assay type: functional
Rattus norvegicus [6] = experiment: Total starting number of animals upon administration at a dose of 30 mg/kg; 6/6; assay type: functional
Rattus norvegicus [7] = experiment: Total starting number of animals upon administration at a dose of 30 mg/kg; 5/6; assay type: functional
Rattus norvegicus [8] = experiment: Adjuvant arthritic rat activity with respect to spirogermanium at a dose of 30 mg/kg, active; assay type: functional, organism-based; set-up: dose 30 mg/kg
Rattus norvegicus [9] = experiment: Adjuvant arthritic rat activity with respect to spirogermanium at a dose of 15 mg/kg, inactive; assay type: functional, organism-based; set-up: dose 15 mg/kg
Rattus norvegicus [10] = experiment: Total starting number of animals upon administration at a dose of 15 mg/kg; 0/7; assay type: functional, organism-based; set-up: dose 15 mg/kg
Rattus norvegicus [11] = experiment: Total starting number of animals upon administration at a dose of 30 mg/kg; 0/7; assay type: functional
Rattus norvegicus [12] = experiment: Total starting number of animals upon administration at a dose of 60 mg/kg; 0/7; assay type: functional, organism-based; set-up: dose 60 mg/kg
Rattus norvegicus [13] = experiment: Adjuvant arthritic rat activity with respect to spirogermanium at a dose of 30 mg/kg; assay type: functional; procedure, shortened: as §1
Rattus norvegicus [14] = experiment: Adjuvant arthritic rat activity with respect to spirogermanium at a dose of 25 mg/kg; assay type: functional
Rattus norvegicus [15] = experiment: Total starting number of animals upon administration at a dose of 25 mg/kg; 7/7; assay type: functional
Rattus norvegicus [16] = experiment: (§2) Adjuvant arthritic rat activity with respect to spirogermanium at a dose of 60 mg/kg; assay type: functional
Rattus norvegicus [17] = experiment: as §2; assay type: functional; procedure, shortened: as §1; remark: listed apart in the source
Rattus norvegicus [18] = experiment: Total starting number of animals upon administration at a dose of 60 mg/kg; 5/8; assay type: functional
Rattus norvegicus [19] = experiment: Total starting number of animals upon administration at a dose of 15 mg/kg; 1/8; assay type: functional
Rattus norvegicus [20] = experiment: Adjuvant arthritic rat activity with respect to spirogermanium at a dose of 10 mg/kg; assay type: functional
Rattus norvegicus [21] = experiment: Total starting number of animals upon administration at a dose of 30 mg/kg; 7/7; assay type: functional
Rattus norvegicus [22] = experiment: Total starting number of animals upon administration at a dose of 10 mg/kg; 7/7; assay type: functional
Rattus norvegicus [23] = experiment: Total starting number of animals upon administration at a dose of 90 mg/kg; 0/7; assay type: functional
Rattus norvegicus [24] = experiment: Adjuvant arthritic rat activity with respect to spirogermanium at a dose of 7.5 mg/kg; assay type: functional; procedure, shortened: as §1
Rattus norvegicus [25] = experiment: Total starting number of animals upon administration at a dose of 15 mg/kg; 2/8; assay type: functional
Rattus norvegicus [26] = experiment: Total starting number of animals upon administration at a dose of 7.5 mg/kg; 8/8; assay type: functional
Rattus norvegicus [27] = experiment: Total starting number of animals upon administration at a dose of 30 mg/kg; 0/8; assay type: functional
Rattus norvegicus [28] = experiment: Total starting number of animals upon administration at a dose of 30 mg/kg; 7/8; assay type: functional
Rattus norvegicus [29] = experiment: Total starting number of animals upon administration at a dose of 60 mg/kg; 8/8; assay type: functional
Rattus norvegicus [30] = experiment: Total starting number of animals upon administration at a dose of 30 mg/kg; 3/8; assay type: functional

| Compound | Activity (Rattus norvegicus [2]) | Survival (Rattus norvegicus [3]) | further results |
| --- | --- | --- | --- |
| CCCC1(CCC)CCC2(CCN(CCCN(C)C)C2)CC1 | 1.35 | 8 | Activity (Rattus norvegicus [1]): 0.18; Survival (Rattus norvegicus [4]): 8; Survival (Rattus norvegicus [5]): 0 |
| CCCCN(CCCC)CCCN1CCC2(CCC(CCC)(CCC)CC2)C1 | 0.07 | 8 |  |
| CCCC1(CCC)CCC2(CCN(CCCNC)C2)CC1 | 1.55 |  | Survival (Rattus norvegicus [6]): 6 |
| CCCC1(CCC)CCC2(CCN(CCCN)C2)CC1 | 0.91 |  | Survival (Rattus norvegicus [7]): 5 |
| [3-(8,8-Diethyl-2-aza-8-germa-spiro[4.5]dec-2-yl)-propyl]-dimethyl-amine |  |  | Activity (Rattus norvegicus [8]): Active; Activity (Rattus norvegicus [9]): inactive; Survival (Rattus norvegicus [10]): 0; Survival (Rattus norvegicus [11]): 0; Survival (Rattus norvegicus [12]): 0 |
| CCCC1(CCC)CCC2(CCN(CCCCCCCN(C)C)C2)CC1 |  | 8 | Activity (Rattus norvegicus [13]): 1.57 |
| CN(C)CCCN1CCC2(CCSCC2)C1 |  |  | Activity (Rattus norvegicus [14]): 0; Survival (Rattus norvegicus [15]): 7 |
| CN(C)CCCN1CCC2(CC[Si](C)(C)CC2)C1 |  | 0 | Activity (Rattus norvegicus [16]): 0 |
| CN(C)CCCN1CCC2(CCCCC2)C1 | 0.27 | 8 |  |
| CN(C)CCCN1CCC2(CCC3(CCCCCC3)CC2)C1 | 0.22 | 8 | Activity (Rattus norvegicus [17]): 1.7; Survival (Rattus norvegicus [18]): 5 |
| CCCCCC1(CCCCC)CCN(CCCN(C)C)C1.Cl | 0.19 | 8 |  |
| CC[Si]1(CC)CCC2(CCN(CCCN(C)C)C2)CC1 | 0.92 | 8 | Activity (Rattus norvegicus [1]): 0.27; Survival (Rattus norvegicus [4]): 8 |
| CN(C)CCCN1CCC2(CCC(c3ccccc3)CC2)C1 (stereo not given) | 0.25 | 8 |  |
| CCCC1(CCC)CCC2(CCN(CCCN3CCOCC3)C2)CC1.Cl | 0 |  | Activity (Rattus norvegicus [1]): 0; Survival (Rattus norvegicus [19]): 1; Survival (Rattus norvegicus [11]): 0 |
| CCCC1(CCC)CCC2(CC1)CC[N+](C)(CCC[N+](C)(C)C)C2 (stereo not given) | 0.05 | 8 |  |
| CCC1(CC)CCC2(CCN(CCCN(C)C)CC2)CC1 | 0.3 |  | Activity (Rattus norvegicus [20]): 0.03; Survival (Rattus norvegicus [21]): 7; Survival (Rattus norvegicus [22]): 7; Survival (Rattus norvegicus [23]): 0 |
| CN(C)CCCN1CC2C3CCC(CC3)C2C1.Cl (stereo not given) | 0.35 | 8 |  |
| CCCC1(CCC)CCC2(CCN(CCN(C)C)C2)CC1 | 0 | 8 |  |
| CN(C)CCCN1CCC2(CCC(C(C)(C)C)CC2)CC1 | 0.33 |  | Activity (Rattus norvegicus [20]): 0.04; Survival (Rattus norvegicus [21]): 7; Survival (Rattus norvegicus [22]): 7; Survival (Rattus norvegicus [23]): 0 |
| CN(C)CCCN1CCC2(CCC(C(C)(C)C)CC2)C1 (stereo not given) | 0.31 | 8 |  |
| CC1CCC2(CC1)CCN(CCCN(C)C)CC2 | 0.25 | 8 |  |

| Compound | Activity (Rattus norvegicus [2]) | Survival (Rattus norvegicus [3]) | further results |
| --- | --- | --- | --- |
| CCCCC1(CCCC)CCC2(CCN(CCCN(C)C)C2)CC1 |  |  | Activity (Rattus norvegicus [24]): 0.41; Survival (Rattus norvegicus [25]): 2; Survival (Rattus norvegicus [26]): 8; Survival (Rattus norvegicus [27]): 0 |
| CN(C)CCCN1CCC2(CCCCCC2)C1.Cl | 0.2 | 8 |  |
| CC(C)CC1(CC(C)C)CCC2(CCN(CCCN(C)C)C2)CC1 | 0.97 |  | Survival (Rattus norvegicus [28]): 7 |
| CN(C)CCCN1CCC2(CCCCC2)CC1 | 0.2 | 8 |  |
| CN(C)CCCN1CCC2(CC3CCC2C3)C1.Cl (stereo not given) | 0 | 8 | Activity (Rattus norvegicus [17]): 0.1; Survival (Rattus norvegicus [29]): 8 |
| CCCN(CCC)CCCN1CCC2(CCC(CCC)(CCC)CC2)C1 | 0.43 | 8 |  |
| CC1CCCC2(CCN(CCCN(C)C)C2)C1.Cl (stereo not given) | 0 | 8 |  |
| CCCCCCCCCCC1CCC2(CC1)CCN(CCCN(C)C)C2 (stereo not given) |  | 8 | Activity (Rattus norvegicus [13]): 0.78 |
| CCCCCC1(CCCCC)CCC2(CCN(CCCN(C)C)CC2)CC1 |  |  | Activity (Rattus norvegicus [24]): 0.18; Activity (Rattus norvegicus [1]): 0.18; Survival (Rattus norvegicus [4]): 8; Survival (Rattus norvegicus [26]): 8; Survival (Rattus norvegicus [27]): 0 |
| CCCC1(CCC)CCC2(CCN(CCCN3CCCCC3)C2)CC1 | 1.7 | 8 |  |
| CCC1(CC)CCC2(CCN(CCCN(C)C)C2)CC1 | 0.57 |  | Activity (Rattus norvegicus [20]): 0.1; Survival (Rattus norvegicus [21]): 7; Survival (Rattus norvegicus [22]): 7; Survival (Rattus norvegicus [23]): 0 |
| CCCC1(CCC)CCC2(CCN(CCCCCCN(C)C)C2)CC1 | 1.2 | 8 |  |
| CCCC1(CCC)CCC2(CCN(CCCN(C)C)CC2)CC1 | 1.02 |  | Survival (Rattus norvegicus [30]): 3 |
| CCCC1(CCC)CCC2(CCN(CCCN(CC)CC)C2)CC1 [ATIPRIMOD] | 1.42 | 8 |  |
| CCCC1(CCC)CCC2(CCN(CCCO)C2)CC1.Cl |  |  | Activity (Rattus norvegicus [17]): 0.31; Survival (Rattus norvegicus [29]): 8 |
| CCCC1(CCC)CCC2(CCN(CCCCN(C)C)C2)CC1 | 0.46 | 8 |  |
| CCCC1(CCC)CCC2(CCN(CCCNC(C)=O)C2)CC1 | 0.24 |  | Survival (Rattus norvegicus [6]): 6 |
| CCCC1(CCC)CCC2(CCN(CCCCCN(C)C)C2)CC1 | 0.82 | 8 |  |
| CCCC1(CCC)CCC2(CCN(CCCN3CCCC3)C2)CC1 | 1.03 | 8 |  |
| CN(C)CCCN1CCC2(CCC(C)(C)CC2)C1 | 0.12 | 8 |  |
